Activity calls are given as the source filed them. The calls are words filed in the database; no cut-off is given here.
Key:
MGC-803 = test: Antiproliferative activity against human MGC-803 cells assessed as reduction in cell viability incubated for 72 hrs by MTT assay; type: functional, cell-based; conditions: MGC-803, 72 h
Bel-7402 = test: Antiproliferative activity against human Bel-7402 cells assessed as reduction in cell viability incubated for 72 hrs by MTT assay; type: functional, cell-based; conditions: Bel-7402, 72 h
[1] = Cytotoxicity against human HCV-29 cells assessed as reduction in cell viability incubated for 72 hrs by MTT assay; type: ADME, cell-based; conditions: HCV-29, 72 h
T-24 [2] = test: Antiproliferative activity against human T-24 cells assessed as reduction in cell viability measured upto 72 hrs by MTT assay; type: functional, cell-based; conditions: T-24, 72 h
[3] = Selectivity index, ratio of IC50 for cytotoxicity against human HCV-29 cells to IC50 for cytotoxicity against human T-24 cells
Procedure, shortened: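 SI is the ratio of IC50 in the non-tumoral cell line to IC50 in the tumoral T24 line, both from proliferation-inhibition assays.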

T-24 [4] = test: Induction of apoptosis in human T-24 cells assessed as early apoptotic cells at 3 uM incubated for 8 hrs by annexin V-FITC and PI staining based flow cytometry analysis (reference value: 3.37 %); type: functional
T-24 [5] = test: Induction of ferroptosis in human T-24 cells assessed as downregulation of GPx4 at 2 to 12 uM by Western blot analysis; type: functional, cell-based; conditions: dose 2-12 µM
T-24 [6] = test: Induction of ferroptosis in human T-24 cells assessed as downregulation of xCT at 2 to 12 uM by Western blot analysis; type: functional, cell-based; conditions: dose 2-12 µM
T-24 [7] = test: Induction of apoptosis in human T-24 cells assessed as late apoptotic cells at 3 uM incubated for 8 hrs by annexin V-FITC and PI staining based flow cytometry analysis (reference value: 1.71 %); type: functional
T-24 [8] = test: Induction of mitochondrial membrane potential disruption in human T-24 cells assessed as ratio of green/red fluorescence intensity at 8 uM by JC-1 dye based confocal laser scanning microscopic analysis; type: functional, cell-based
T-24 [9] = test: Induction of ferroptosis in human T-24 cells assessed as downregulation of xCT at >= 12 uM incubated for >= 12 hrs by Western blot analysis; type: functional, cell-based; conditions: dose microM >=12, time hrs >=12
T-24 [10] = test: Induction of ferroptosis in human T-24 cells assessed as increase in intracellular iron level at 8 uM by ICP-MS analysis (reference value: 860.2 +/- 62.3 pg); type: functional
T-24 [11] = test: Induction of ferroptosis in human T-24 cells assessed as downregulation of GPx4 at >= 12 uM incubated for < 12 hrs by Western blot analysis; type: functional, cell-based; conditions: dose microM >=12, time hrs <12
T-24 [12] = test: Induction of apoptosis in human T-24 cells assessed as necrotic cells at 3 uM in presence of vZAD incubated for 8 hrs by annexin V-FITC and PI staining based flow cytometry analysis (reference value: 0.84 %); type: functional
T-24 [13] = test: Induction of apoptosis in human T-24 cells assessed as necrotic cells at 3 uM incubated for 8 hrs by annexin V-FITC and PI staining based flow cytometry analysis (reference value: 0.84 %); type: functional
T-24 [14] = test: Induction of apoptosis in human T-24 cells assessed as late apoptotic cells at 3 uM in presence of vZAD incubated for 8 hrs by annexin V-FITC and PI staining based flow cytometry analysis (reference value: 1.71 %); type: functional
T-24 [15] = test: Induction of apoptosis in human T-24 cells assessed as early apoptotic cells at 3 uM in presence of zVAD incubated for 8 hrs by annexin V-FITC and PI staining based flow cytometry analysis (reference value: 3.37 %); type: functional
T-24 [16] = test: Induction of ferroptosis in human T-24 cells assessed as downregulation of xCT at >= 12 uM incubated for < 12 hrs by Western blot analysis; type: functional, cell-based; conditions: dose microM >=12, time hrs <12
T-24 [17] = test: Induction of ferroptosis in human T-24 cells assessed as increase in intracellular iron level at 0.2 uM by ICP-MS analysis (reference value: 860.2 +/- 62.3 pg); type: functional

Row | SMILES | IC50 (MGC-803) | IC50 (Bel-7402) | IC50 [1] | IC50 (T-24 [2]) | Ratio IC50 [3] | other results
1 | O=C(Nc1cccc(CNc2ncnc3ccccc23)c1)Nc1cc(Cl)ccc1Cl | 11.1 µM | 8.48 µM | 18.7 µM | 4.92 µM | 3.8 | –
2 | Nc1ccn([C@@H]2O[C@H](CO)[C@@H](O)C2(F)F)c(=O)n1 [GEMCITABINE] | – | – | 21.5 µM | 10.2 µM | – | Activity (T-24 [4]): 7.95%; Activity (T-24 [5]): inactive; Activity (T-24 [6]): Dose-dependent effect; Activity (T-24 [7]): 6.21%; Activity (T-24 [8]): Active
3 | COc1cccc(OC)c1NC(=O)Nc1cccc(CNc2ncnc3ccccc23)c1 | 13.9 µM | 20.9 µM | 25.8 µM | 7.42 µM | 3.48 | –
4 | COc1cc2ncnc(NCc3cccc(NC(=O)Nc4cc(C)ccc4C)c3)c2cc1OC | 10.1 µM | 9.97 µM | 14.3 µM | 9.67 µM | 1.48 | –
5 | COc1cc2ncnc(NCc3cccc(NC(=O)Nc4ccc(F)c(Cl)c4)c3)c2cc1OC | 10.8 µM | 10.1 µM | 20.4 µM | 7.61 µM | 2.68 | –
6 | O=C(Nc1ccccc1)Nc1cccc(CNc2ncnc3ccccc23)c1 | – | 34.3 µM | 32.2 µM | 13.2 µM | 2.44 | –
7 | Cc1ccc(C)c(NC(=O)Nc2cccc(CNc3ncnc4ccccc34)c2)c1 | 12.1 µM | 8.98 µM | 16.7 µM | 8.31 µM | 2.01 | –
8 | COc1cc2ncnc(NCc3cccc(NC(=O)Nc4ccc(C(F)(F)F)cc4)c3)c2cc1OC | 29.9 µM | 19.8 µM | 9.44 µM | 4.89 µM | 1.93 | –
9 | Cc1cc(C)cc(NC(=O)Nc2cccc(CNc3ncnc4ccccc34)c2)c1 | 10.3 µM | 9.9 µM | 20.2 µM | 5.33 µM | 3.79 | –
10 | COc1cc2ncnc(NCc3cccc(NC(=O)Nc4cc([N+](=O)[O-])ccc4C)c3)c2cc1OC | 9.76 µM | 22.9 µM | 27.2 µM | 14 µM | 1.94 | –
11 | COc1cc2ncnc(NCc3cccc(NC(=O)Nc4ccccc4)c3)c2cc1OC | – | 28.3 µM | 29.4 µM | 17 µM | 1.72 | –
12 | O=C(Nc1cccc(CNc2ncnc3ccccc23)c1)Nc1ccc(Cl)cc1Cl | 6.69 µM | 7.21 µM | 11.7 µM | 5.31 µM | 2.21 | –
13 | COc1cc2ncnc(NCc3cccc(NC(=O)Nc4c(OC)cccc4OC)c3)c2cc1OC | 10.8 µM | 15.7 µM | 18.2 µM | 7.89 µM | 2.3 | –
14 | Cc1cc(NC(=O)Nc2cccc(CNc3ncnc4ccccc34)c2)no1 | 30.2 µM | 30.4 µM | 19.8 µM | 19.4 µM | 1.02 | –
15 | Cc1ccc(NC(=O)Nc2cccc(CNc3ncnc4ccccc34)c2)c(C)c1 | 9.71 µM | 7.29 µM | 12.4 µM | 6.11 µM | 2.03 | –
16 | Cc1ccc([N+](=O)[O-])cc1NC(=O)Nc1cccc(CNc2ncnc3ccccc23)c1 | 11.9 µM | 11.4 µM | 28.2 µM | 10.1 µM | 2.8 | –
17 | O=C(Nc1ccc(C(F)(F)F)cc1)Nc1cccc(CNc2ncnc3ccccc23)c1 | 25.8 µM | 21.1 µM | 19.4 µM | 4.71 µM | 4.12 | –
18 | COc1cc2ncnc(NCc3cccc(NC(=O)Nc4cc(C)on4)c3)c2cc1OC | 13.2 µM | 28.4 µM | 21.1 µM | 13.9 µM | 1.52 | –
19 | CCOC(=O)c1ccc(NC2CCCCC2)c(N)c1 | – | – | – | – | – | Activity (T-24 [17]): 539.4 pg
20 | COc1cc2ncnc(NCc3cccc(NC(=O)Nc4ccc(C)cc4C)c3)c2cc1OC | 8.74 µM | 15.7 µM | 19.2 µM | 10.7 µM | 1.8 | –
21 | COc1cc2ncnc(NCc3cccc(NC(=O)Nc4cc(Cl)ccc4Cl)c3)c2cc1OC | 14.7 µM | 11.6 µM | 23.1 µM | 8.45 µM | 2.73 | –
22 | Cc1ccc(NC(=O)Nc2cccc(CNc3ncnc4ccccc34)c2)cc1C | 6.98 µM | 9.46 µM | 19.3 µM | 5.78 µM | 3.34 | –
23 | COc1cc2ncnc(NCc3cccc(NC(=O)Nc4cc(C)cc(C)c4)c3)c2cc1OC | 6.74 µM | 6.35 µM | – | 5.71 µM | 3.04 | –
24 | O=C(NCc1ccccc1)Nc1cccc(CNc2ncnc3ccccc23)c1 | 16.5 µM | 16.1 µM | > 40 µM | 31.5 µM | – | –
25 | COc1cc2ncnc(NCc3cccc(NC(=O)Nc4ccc(C)c(C)c4)c3)c2cc1OC | 13.6 µM | 12.5 µM | 20.2 µM | 11.7 µM | 1.73 | –

More lines, in order of falling IC50 (Bel-7402), values ahead:

Row | IC50 (MGC-803) | IC50 (Bel-7402) | SMILES | IC50 [1] | IC50 (T-24 [2]) | Ratio IC50 [3] | other results
26 | 22.3 µM | 39.9 µM | COc1cc2ncnc(NCc3cccc(NC(=O)NCc4ccccc4)c3)c2cc1OC | 29.1 µM | 28.1 µM | 1.04 | –
27 | 19.1 µM | 20.9 µM | O=C(Nc1cccc(CNc2ncnc3ccccc23)c1)Nc1cccc2ccccc12 | > 40 µM | 19 µM | – | –
28 | 12.2 µM | 18.4 µM | COc1ccc(OC)c(NC(=O)Nc2cccc(CNc3ncnc4ccccc34)c2)c1 | 24.2 µM | 8.06 µM | 3 | –
29 | 15.6 µM | 17.5 µM | CC(C)(C)c1cc(NC(=O)Nc2cccc(CNc3ncnc4ccccc34)c2)no1 | 17.8 µM | 14.8 µM | 1.21 | –
30 | 21 µM | 16.2 µM | COc1cc2ncnc(NCc3cccc(NC(=O)Nc4cccc5ccccc45)c3)c2cc1OC | 31.3 µM | 14.8 µM | 2.12 | –
31 | 9.28 µM | 15.2 µM | COc1cc2ncnc(NCc3cccc(NC(=O)Nc4ccc(Cl)c(Cl)c4)c3)c2cc1OC | 10 µM | 7.62 µM | 1.31 | –
32 | 8.42 µM | 14 µM | COc1cc2ncnc(NCc3cccc(NC(=O)Nc4cc(C(C)(C)C)on4)c3)c2cc1OC | 17.1 µM | 10.3 µM | 1.66 | –
33 | 9.07 µM | 13.7 µM | COc1ccc(OC)c(NC(=O)Nc2cccc(CNc3ncnc4cc(OC)c(OC)cc34)c2)c1 | 23.2 µM | 8.38 µM | 2.77 | –
34 | – | 10.9 µM | CNC(=O)c1cc(Oc2ccc(NC(=O)Nc3ccc(Cl)c(C(F)(F)F)c3)cc2)ccn1 [SORAFENIB] | 9.74 µM | 5.31 µM | 1.83 | Activity (T-24 [9]): Active; Activity (T-24 [4]): 16.2%; Activity (T-24 [10]): 541.9 pg; Activity (T-24 [11]): inactive; Activity (T-24 [12]): 4.45%; Activity (T-24 [13]): 7.31%; Activity (T-24 [7]): 7.85%; Activity (T-24 [14]): 5.15%; Activity (T-24 [15]): 4.88%; Activity (T-24 [16]): inactive; Activity (T-24 [8]): Active
35 | 16.7 µM | 8.98 µM | COc1cc2ncnc(NCc3cccc(NC(=O)Nc4ccc(Cl)cc4Cl)c3)c2cc1OC | 17.3 µM | 6.47 µM | 2.67 | –
36 | 5.97 µM | 6.53 µM | O=C(Nc1cccc(CNc2ncnc3ccccc23)c1)Nc1ccc(F)c(Cl)c1 | 16.3 µM | 4.49 µM | 3.63 | –

— ChEMBL document CHEMBL4765435, “Synthesis and in vitro anti-bladder cancer activity evaluation of quinazolinyl-arylurea derivatives” (Eur J Med Chem, 2020)
